In the library only some 0.55% were active in any assay of this set; here they are far more common.
TRPN1 ag = zebrafish TRPN1 (NompC) channel agonism; hit rate 0.18% among 220,000; HEK293 zebrafish TRPN1-YFP, Fluo-8 calcium fluorescence; 100% = response to 87 µM carbachol; activation, % at 3 µM;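 active = activation above its plate's cutoff, the mean activation of test wells on that plate plus 3 SD, cut at about 19% in these data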;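 also: 0% = DMSO alone and 100% = 87 µM carbachol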
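Assay system: Zebrafish TRPN1-YFP in HEK293 cells | Incubation: Dye loading 1 h at 37 °C, then 30 min room temperature | Measured by: Kinetic Fluo-8 fluorescence, ex 470-495, em 515-575 nm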
V1aR counter = counter-screen for oxytocin receptor agonists: human V1a receptor agonists. AID 2797. CHO-V1R cells, Fluo-8 calcium fluorescence, agonist mode; 0% DMSO, 100% 3 nM vasopressin. activation, % at 3 µM. P37288. hit rate 0.25% among 320,000;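 active = activation above the mean activation of all tested compounds plus 3 SD, per screening run, cut at about 20% in these data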;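 also: signal is peak over basal fluorescence ratio across a 100 second FLIPR read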
Target sequence (P37288 whole entry, looked up): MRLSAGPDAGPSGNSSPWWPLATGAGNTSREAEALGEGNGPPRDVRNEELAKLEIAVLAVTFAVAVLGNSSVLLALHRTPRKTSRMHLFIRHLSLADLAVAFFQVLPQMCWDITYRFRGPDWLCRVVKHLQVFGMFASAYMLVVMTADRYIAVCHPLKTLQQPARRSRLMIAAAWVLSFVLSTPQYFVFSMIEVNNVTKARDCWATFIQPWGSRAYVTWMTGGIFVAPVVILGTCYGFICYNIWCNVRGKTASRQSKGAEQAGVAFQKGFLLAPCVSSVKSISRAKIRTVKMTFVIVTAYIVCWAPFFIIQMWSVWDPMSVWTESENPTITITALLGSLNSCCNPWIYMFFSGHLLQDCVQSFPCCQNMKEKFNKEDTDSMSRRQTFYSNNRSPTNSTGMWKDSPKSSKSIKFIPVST
TRPML3 ag = agonists of human TRPML3 channel; Q8TDD5; HEK293 TRPML3-YFP, Fluo-8 calcium fluorescence; 100% = the carbachol control signal; activation, % at 3 µM; hit rate 0.29% among 220,000; AID 1448;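 active = activation above its plate's cutoff, the mean activation of the plate's test wells plus 3 SD, cut at about 12% in these data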;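 also: 0% = DMSO only wells and 100% = carbachol wells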
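Test system – HEK293 line with stable expression of human TRPML3-YFP channel · Control set – carbachol 87 µM final as high control (100%), DMSO as low control (0%) · Signal – Fluo-8 calcium dye fluorescence, ex 470-495, em 515-575 nm · Incubation – 1-h 37 °C dye load, 5-s basal, 120-s post-compound reads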
OXTR potentiator = human OXTR potentiation; P30559; CHO-OTR cells, Fluo-8 calcium fluorescence, potentiator mode; 0% = oxytocin EC15, 100% = EC100; activation, % at 3 µM; hit rate 0.061% among 320,000; AID 2445;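 active = activation above that plate's cutoff, the mean activation of tested compounds plus 3 SD, cut at about 6.6% in these data, passing the limit was not always enough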;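 also: 100% uses oxytocin at 75 nM as the full agonist control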
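assay system = CHO-OTR cells, human receptor | schedule = compound 6 min at room temperature before oxytocin, 100 s read | detection = Fluo-8 intracellular calcium fluorescence, ex 470-495, em 515-575 nm | evaluation = normalized max/min fluorescence ratio, % activation | control set = EC15 oxytocin alone as 0%, 75 nM oxytocin (EC100) as 100%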
OXTR agonist = activates the human oxytocin receptor | P30559 | CHO-OTR cells, Fluo-8 calcium fluorescence; normalized: DMSO 0%, oxytocin 100% | activation, % at 3 µM | hit rate 0.32% among 320,000;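 active = activation above the mean of all tested compounds plus 3 SD, cutoff set per screening run, cut at about 20% in these data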;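 also: peak over basal fluorescence ratio from a 100 s FLIPR kinetic read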
TRPN1 ag 2 = activates zebrafish TRPN1, counter-screen for TRPML3 agonists; activation, % at 3 µM; hit rate 10% among 310; AID 1525; shares compounds with TRPML3 ag; HEK293 zebrafish TRPN1-YFP, Fluo-8 calcium fluorescence; scaled: carbachol wells 100%, DMSO wells 0%;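 active = mean activation over replicates above a set limit taken from the earlier TRPN1 channel primary screen, cut at about 19% in these data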;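 also: 100% = carbachol and 0% = 0.3% DMSO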
TRPML3 ag conf = confirmation of human TRPML3 channel agonists. shares compounds with TRPML3 ag. HEK293 TRPML3-YFP, Fluo-8 calcium fluorescence; 100% set by carbachol, 0% by DMSO. activation, % at 3 µM. hit rate 80% among 310. AID 1526;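 active = activation above a set limit derived from the earlier primary screen, cut at about 12% in these data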
An asterisk follows results filed as active; . = not tested or not shown.

SMILES | TRPN1 ag | V1aR counter | TRPML3 ag | OXTR potentiator | OXTR agonist | TRPN1 ag 2 | TRPML3 ag conf
Cc1cc(C)c(S(=O)(=O)c2ccccc2C)c(SCC(C)C)n1 | 0 | 0 | 1 | -13 | -1 | . | .
O=C1c2ccccc2-c2onc3ccc(N4CCCC4)c1c23 | 18 | . | 14* | . | . | 51* | 39*
Cc1cc(C)c(N2CCN(S(=O)(=O)N3CCCCCC3)CC2)c(C)c1 | 2 | 1 | 67* | -19 | 1 | 45* | 165*
CCN1/C(=C\c2ccc3cc(C)ccc3[n+]2CC)Sc2cc(C)c(C)cc21 | 15 | . | 9 | . | . | . | .
Cc1ccc(C2C(C#N)=C(N)Oc3cc(N)ccc32)cc1 (configuration not stated) | . | 3 | . | -1 | 1 | . | .
Cc1ccccc1OCC(=O)Nc1cc(S(=O)(=O)N2CCCCC2)ccc1N1CCN(C)CC1 | 0 | 1 | 21* | -5 | 2 | 1 | 23*
Cc1ccc(C)c(OCCn2cc(/C=C(/C#N)C(=O)NCC3CCCO3)c3ccccc32)c1 (configuration not stated) | 0 | 0 | 0 | 6 | 2 | . | .
Cc1ccccc1OCC(=O)Nc1ccccc1N1CCOCC1 | 1 | 6 | 47* | -20 | -2 | 2 | 57*
C=CCN1C(=O)/C(=C/c2ccc(OC(C)=O)c(OCC)c2[N+](=O)[O-])SC1=S | 18 | . | 12* | . | . | 19* | 7
COC(=O)CC1(C(=O)OC)Oc2ccccc2C(=O)N1c1ccc(F)cc1F (configuration not stated) | . | 0 | . | 3 | 1 | . | .
Cc1cc(C(C)(C)C)oc1C(=O)N(CC(=O)NC1CCCC1)c1c(C)cccc1C | 1 | -1 | 44* | -3 | -1 | 1 | 72*
CC(=O)c1ccc(S(=O)(=O)Nc2ccc(C(=O)NCC(c3cccs3)N3CCOCC3)cc2)cc1 (configuration not stated) | . | 2 | . | -8 | 1 | . | .
CCC(NS(=O)(=O)c1c(C)[nH]c(=O)[nH]c1=O)C12CC3CC(CC(C3)C1)C2 (configuration not stated) | 1 | 1 | 0 | -19 | -1 | . | .
CCN(C1CCCCC1)S(=O)(=O)c1ccc(OC)c(C)c1 | -1 | -2 | 26* | -17 | -2 | -3 | 87*
CCCNC(C)C(=O)Nc1c(C)csc1C(=O)OC (configuration not stated) | . | 1 | . | -1 | 1 | . | .
O=C1NCC(c2ccccc2)C1C(=O)N/N=C/c1ccc(Cl)s1 (configuration not stated) | 2 | 2 | 15* | -3 | 0 | 20* | 20*
CCCC(=O)Oc1c(S(=O)(=O)c2ccc(C)cc2)c(C)nn1C(C)(C)C | 0 | 0 | 26* | 2 | 0 | 6 | 84*
CC(C)[C@H](NS(=O)(=O)c1ccccc1)C(=O)OCC(=O)Nc1ccccc1Sc1ccccc1 | -3 | 0 | 42* | -11 | 0 | 0 | 66*
COc1ccc(C(=O)NNC(=S)NC(=O)c2cccs2)cc1 | . | 9 | . | -15 | 13 | . | .
CCN(CC)CCCn1c(SCC(=O)Nc2cccc(F)c2)nnc1-c1ccoc1C | . | 0 | . | -7 | 0 | . | .
COc1cc2oc3ccccc3c2cc1N(CC(=O)N1CCCCC1)S(=O)(=O)c1ccc(C)cc1 | 16 | 2 | 179* | -9 | -2 | 48* | 147*
Cn1c(SCC(=O)NC2(C#N)CCCCC2)nnc1-c1cccnc1 | . | 0 | . | -6 | 0 | . | .
Fc1ccc(Nc2nnc(C(F)(F)F)s2)cc1Cl | 19 | 9 | 17* | -18 | 10 | 15 | 9
Cc1cc(C(C)(C)C)oc1C(=O)N(CC(=O)NC1CCCC1)Cc1ccccc1Cl | 3 | 1 | 33* | -9 | -1 | 2 | 34*
Cc1ccc(S(=O)(=O)N2CCOCC2)cc1NC(=O)CSc1nnc(C2CC2)n1C1CC1 | . | 0 | . | -1 | 0 | . | .
Cc1cc(C)c(C(=O)COC(=O)C2CC3CCCC(C2)C3=O)c(C)c1 (configuration not stated) | . | -1 | . | -10 | -2 | . | .
O=C1CN(S(=O)(=O)c2ccc(F)cc2)CC(=O)N1CCc1ccccc1 | 0 | . | 12* | . | . | 1 | 23*
